Assay results reported in ChEMBL document CHEMBL5303300, “EUbOPEN Chemogenomics Library - Multiplex” (2023).
“And” between values parts separate entries of the source, which are not always exact repeats. Equal entries are not always repeated.

Test system: HEK-293T
Assay: Multiplex assay against HEK293T
Format: toxicity, cell-based
Settings: human, number of replicates 2
In short: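 Values for tubulin, mitochondrial-mass and membrane-permeability phenotypes are per cents of cells with healthy nuclei. These cells were identified by CellPathfinder machine-learning gating of live cells that had been stained at seeding with Hoechst33342, BioTracker Green Microtubule Cytoskeleton Dye, MitoTracker Red and Annexin V Alexa Fluor 680 and imaged on a CQ1 microscope at 37°C and 5% CO2 after compound addition. The gating first set Hoechst high-intensity objects apart from normal cells, then split normal cells into healthy, pyknosed or fragmented nuclei, and pyknosed cells into mitotic or apoptotic.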

[1] = 12 h, 1 µM, compound concentration 1 uM
[2] = 12 h, 10 µM, compound concentration 10 uM
[3] = 24 h, 1 µM, compound concentration 1 uM
[4] = 24 h, 10 µM, compound concentration 10 uM
[5] = 48 h, 1 µM, compound concentration 1 uM
[6] = 48 h, 10 µM, compound concentration 10 uM

Cn1ncc(NC(=O)c2nc(-c3c(F)cccc3F)sc2N)c1N1CC[C@@H](N)[C@H](F)CC1
Population Apoptotic (%) [1]: 29% and 32%
Population Healthy Nuclei (%) [1]: 85% and 86%
Population Mitochondria Different-Phenotype (%) [1]: 10% and 6%
Population Mitotic Cells (%) [1]: 70% and 67%
Population Normal (%) [1]: 92% and 95%
Population Pyknosed Nuclei (%) [1]: 10%
Population Tubulin-Different-Phenotype (%) [1]: 42% and 32%
Total Cell Count [1]: 737 and 724
Population Apoptotic (%) [2]: 34% and 47%
Population Healthy Nuclei (%) [2]: 81% and 80%
Population Mitotic Cells (%) [2]: 65% and 52%
Population Normal (%) [2]: 95% and 97%
Population Pyknosed Nuclei (%) [2]: 16%
Population Tubulin-Different-Phenotype (%) [2]: 54% and 47%
Total Cell Count [2]: 730 and 672
Population Apoptotic (%) [3]: 21% and 25%
Population Healthy Nuclei (%) [3]: 87% and 86%
Population Mitochondria Different-Phenotype (%) [3]: 4%
Population Mitotic Cells (%) [3]: 78% and 74%
Population Normal (%) [3]: 93% and 90%
Population Pyknosed Nuclei (%) [3]: 8% and 9%
Population Tubulin-Different-Phenotype (%) [3]: 25% and 21%
Total Cell Count [3]: 1100 and 1020
Population Apoptotic (%) [4]: 47% and 52%
Population Healthy Nuclei (%) [4]: 85% and 86%
Population Mitochondria Different-Phenotype (%) [4]: 16%
Population Mitotic Cells (%) [4]: 52% and 47%
Population Normal (%) [4]: 97% and 95%
Population Tubulin-Different-Phenotype (%) [4]: 44% and 41%
Total Cell Count [4]: 753 and 689
Population Apoptotic (%) [5]: 15%
Population Healthy Nuclei (%) [5]: 86% and 85%
Population Mitotic Cells (%) [5]: 90% and 84%
Population Normal (%) [5]: 89% and 85%
Population Pyknosed Nuclei (%) [5]: 4% and 5%
Population Tubulin-Different-Phenotype (%) [5]: 12% and 13%
Total Cell Count [5]: 2209 and 1829
Population Apoptotic (%) [6]: 44% and 55%
Population Healthy Nuclei (%) [6]: 89% and 87%
Population Mitochondria Different-Phenotype (%) [6]: 10%
Population Mitotic Cells (%) [6]: 55%
Population Normal (%) [6]: 94% and 92%
Population Pyknosed Nuclei (%) [6]: 4% and 6%
Population Tubulin-Different-Phenotype (%) [6]: 29% and 23%
Total Cell Count [6]: 770 and 768

CNC(=O)c1c(F)cccc1Nc1nc(Nc2cc3c(cc2OC)CCN3C(=O)CN(C)C)nc2[nH]ccc12
Population Apoptotic (%) [1]: 62% and 55%
Population Fragmented Nuclei (%) [1]: 4% and 2%
Population Healthy Nuclei (%) [1]: 82% and 86%
Population Hoechst High Intensity Objects (%) [1]: 12%
Population Membrane Permeable-Phenotype (%) [1]: 1% and 0%
Population Mitochondria Different-Phenotype (%) [1]: 46% and 51%
Population Mitotic Cells (%) [1]: 37% and 44%
Population Normal (%) [1]: 87%
Population Pyknosed Nuclei (%) [1]: 13% and 10%
Population Tubulin-Different-Phenotype (%) [1]: 81% and 83%
Total Cell Count [1]: 326 and 308
Population Apoptotic (%) [2]: 45% and 56%
Population Fragmented Nuclei (%) [2]: 7%
Population Healthy Nuclei (%) [2]: 75% and 73%
Population Hoechst High Intensity Objects (%) [2]: 44% and 47%
Population Membrane Permeable-Phenotype (%) [2]: 4% and 2%
Population Mitochondria Different-Phenotype (%) [2]: 66% and 59%
Population Mitotic Cells (%) [2]: 54% and 44%
Population Normal (%) [2]: 55% and 52%
Population Pyknosed Nuclei (%) [2]: 17% and 19%
Population Tubulin-Different-Phenotype (%) [2]: 94% and 93%
Total Cell Count [2]: 246 and 244
Population Apoptotic (%) [3]: 40% and 83%
Population Fragmented Nuclei (%) [3]: 9% and 7%
Population Healthy Nuclei (%) [3]: 84% and 88%
Population Hoechst High Intensity Objects (%) [3]: 12% and 9%
Population Membrane Permeable-Phenotype (%) [3]: 0%
Population Mitochondria Different-Phenotype (%) [3]: 34% and 30%
Population Normal (%) [3]: 87% and 90%
Population Pyknosed Nuclei (%) [3]: 5% and 4%
Population Tubulin-Different-Phenotype (%) [3]: 81% and 79%
Total Cell Count [3]: 390 and 332
Population Apoptotic (%) [4]: 37% and 38%
Population Fragmented Nuclei (%) [4]: 6%
Population Healthy Nuclei (%) [4]: 79% and 80%
Population Hoechst High Intensity Objects (%) [4]: 37% and 45%
Population Membrane Permeable-Phenotype (%) [4]: 8% and 4%
Population Mitochondria Different-Phenotype (%) [4]: 45% and 40%
Population Mitotic Cells (%) [4]: 62% and 61%
Population Normal (%) [4]: 62% and 54%
Population Pyknosed Nuclei (%) [4]: 14% and 12%
Population Tubulin-Different-Phenotype (%) [4]: 93% and 94%
Total Cell Count [4]: 266 and 259
Population Apoptotic (%) [5]: 25% and 66%
Population Fragmented Nuclei (%) [5]: 16% and 11%
Population Healthy Nuclei (%) [5]: 80% and 86%
Population Hoechst High Intensity Objects (%) [5]: 21% and 30%
Population Membrane Permeable-Phenotype (%) [5]: 1%
Population Mitochondria Different-Phenotype (%) [5]: 4% and 8%
Population Mitotic Cells (%) [5]: 75% and 33%
Population Normal (%) [5]: 78% and 69%
Population Pyknosed Nuclei (%) [5]: 2% and 1%
Population Tubulin-Different-Phenotype (%) [5]: 63% and 69%
Total Cell Count [5]: 741 and 531
Population Apoptotic (%) [6]: 57% and 71%
Population Fragmented Nuclei (%) [6]: 9%
Population Healthy Nuclei (%) [6]: 80% and 77%
Population Hoechst High Intensity Objects (%) [6]: 29% and 35%
Population Membrane Permeable-Phenotype (%) [6]: 5% and 7%
Population Mitochondria Different-Phenotype (%) [6]: 18% and 11%
Population Mitotic Cells (%) [6]: 42% and 28%
Population Normal (%) [6]: 70% and 64%
Population Pyknosed Nuclei (%) [6]: 9% and 13%
Population Tubulin-Different-Phenotype (%) [6]: 87%
Total Cell Count [6]: 402 and 414
